Experimental data reported in article PMC9394215 (Journal for Immunotherapy of Cancer, 2022).

Molecular target: T1, human CD39 (Homo sapiens, UniProt P49961)
T1 sequence (P49961 1-510): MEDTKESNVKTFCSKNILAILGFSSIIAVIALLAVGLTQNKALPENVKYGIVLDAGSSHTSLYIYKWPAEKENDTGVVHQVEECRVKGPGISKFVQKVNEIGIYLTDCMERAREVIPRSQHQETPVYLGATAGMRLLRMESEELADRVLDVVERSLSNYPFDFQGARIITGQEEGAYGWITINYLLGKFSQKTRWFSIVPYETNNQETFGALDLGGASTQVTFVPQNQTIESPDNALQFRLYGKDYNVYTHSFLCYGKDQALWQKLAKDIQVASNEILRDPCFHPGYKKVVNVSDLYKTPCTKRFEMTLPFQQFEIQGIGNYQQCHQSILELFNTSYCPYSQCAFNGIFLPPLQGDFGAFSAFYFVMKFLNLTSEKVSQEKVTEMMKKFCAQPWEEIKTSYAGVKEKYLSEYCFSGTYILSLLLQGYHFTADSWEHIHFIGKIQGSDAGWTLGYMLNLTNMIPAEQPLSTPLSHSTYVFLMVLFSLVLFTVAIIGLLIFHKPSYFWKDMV
Assay type: biochemical
Details: for inhibition of CD39 (in words): library screen at 10 µM, figure 3
Method in brief: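 CD39 came from human umbilical cord membranes (50.0 ng protein per well). Substrate was 50 µM ATP in 10 mM HEPES, 2 mM CaCl2, 1 mM MgCl2, pH 7.4, with ≤2% DMSO. Enzyme and test compound were preincubated 5 min at 37°C; reaction ran 15 min at 37°C. Malachite green/molybdate was added and A600 read after 20 min at 25°C, minus a heat-denatured enzyme blank. Screening was at 10 µM; curves spanned 0.1–300 µM; n=3.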

Row | inhibition of CD39 (in words) | inhibition at 10 µM (read-out: inhibition of human CD39) [%] | Compound
1 | did not inhibit | – | CCc1cc2c(cc1N1CCC(N3CCOCC3)CC1)C(C)(C)c1[nH]c3cc(C#N)ccc3c1C2=O [alectinib, Alectinib]
2 | did not inhibit | – | C[C@@H](Oc1cc(-c2cnn(C3CCNCC3)c2)cnc1N)c1c(Cl)ccc(F)c1Cl [critozinib, Crizotinib]
3 | – | 33 | Cc1ccc(C(=O)Nc2ccc(CN3CCN(C)CC3)c(C(F)(F)F)c2)cc1C#Cc1cnc2cccnn12 [ponatinib, Ponatinib]
